What was measured:
[1] = folding enthalpy; higher = less favourable; fluorescence melt of hairpins on a sequencing array, two-state fit; conditions: sodium 0.088 M
Outline: (§1)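 On a sequenced MiSeq flow cell, library hairpins with annealed Cy3 and quencher oligos were imaged for Cy3 fluorescence in 2.5 °C steps up to 60 °C, in 50 mM Na-HEPES pH 8.0, 25 mM NaCl. Normalisation used pre-quench Cy3 and control constructs. Bootstrapped two-state fits gave melting temperature and folding enthalpy, combined by inverse variance across four replicates and with fitted temperatures raised by 9.35 °C to match UV melts.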

[2] = melting temperature; fluorescence melt of hairpins on a sequencing array, two-state fit, raised by 9.35 °C to match UV melts; conditions: sodium 0.088 M
Outline: as §1

Sequence	folding enthalpy [1]	Tm [2]
GCGTAAGAAATTACGC ((((((....))))))	-40.4 kcal/mol	55.3 °C
GTGTAGGGAAACCTACAC (((((((....)))))))	-41.1 kcal/mol	61.5 °C
GCGGACCTCCGC ((((....))))	-27.4 kcal/mol	55.9 °C
GCGGAAACGAAAGTTCGC (((..(((....))))))	-27.5 kcal/mol	48.8 °C
GCAGTACGAAAGTAGTGC (((.(((....))).)))	-47 kcal/mol	57.6 °C
GCATCAGGAAACTAATGC ((((.((....)).))))	-22.6 kcal/mol	31.5 °C
GCGGGACCCCGC ((((....))))	-26 kcal/mol	67.8 °C
GATTTTGGAAACAAAACC (.(((((....))))).)	-24.9 kcal/mol	29.6 °C
GTAACTCGAAAGAGCTAC (((.(((....))).)))	-29.2 kcal/mol	41.9 °C
GCGTTCGCGAAAGCGCGC (((..(((....))))))	-19.3 kcal/mol	52.7 °C
GCTAGGCGAAAGCGTTGC ((.(.((....)).).))	-21.9 kcal/mol	42 °C
GGCACCGGAAACGGCACC ((..(((....)))..))	-15.8 kcal/mol	30.9 °C
GCAATCACGAAAGTGTGC (((..(((....))))))	-19.5 kcal/mol	39.9 °C
GGAGTCGGAAACGGCTTC (.((.((....)).)).)	-21.7 kcal/mol	44.3 °C
GTTTATGGAAACATGAAC (((.(((....))).)))	-31.3 kcal/mol	35.7 °C
GCGTGGCGAAAGCAAAGC ((.(.((....)).).))	-17.4 kcal/mol	52.1 °C
GATCCCAAATGGGATC ((((((....))))))	-36.4 kcal/mol	57.7 °C
GCCCCTCGAAAGAGCGGC (((.(((....))).)))	-33 kcal/mol	49.8 °C
GGTCGTCCGAAAGGAACC (((..(((....))))))	-9.14 kcal/mol	26.3 °C

Sequence	folding enthalpy [1]	Tm [2]
GATCGAGGAAACTCGATC (((((((....)))))))	-44.5 kcal/mol	62.7 °C
GCCATCGAAAGATAAGGC ((((((....)))..)))	-23.5 kcal/mol	44.8 °C
CGGATCCGGAAACGGCCG (((..(((....))))))	-20.6 kcal/mol	38.3 °C
GCGAGCTGTCGC ((((....))))	-17.8 kcal/mol	48.8 °C
GAAAGGAAACTTTC (((((....)))))	-16.9 kcal/mol	30.4 °C
GGTGACGAAAGTCCTACC ((((((....)))..)))	-13.8 kcal/mol	33.5 °C
GATCTCAGAAGAGATC ((((((....))))))	-33.5 kcal/mol	50.6 °C
GAAGCCGAAAGGCTGTTC ((((((....)))..)))	-10.4 kcal/mol	47.4 °C
GATCCAACCTTGGATC ((((((....))))))	-51.5 kcal/mol	51.5 °C
GGTGCCGGAAACGGTGCC ((..(((....)))..))	-41.5 kcal/mol	56.6 °C
GGATGTCGAAAGACTTCC (((.(((....))).)))	-39.6 kcal/mol	51.5 °C
GTACGGACGAAAGTCTAC (((..(((....))))))	-10.2 kcal/mol	31 °C
GCACCGCGAAAGCGCGGC ((..(((....)))..))	-11 kcal/mol	45 °C
GCACACTCGAAAGAGTGC (((..(((....))))))	-9.86 kcal/mol	38 °C
GGCGTCGAAAGACTAGCC ((((((....)))..)))	-34 kcal/mol	54.5 °C
GATCATGAAATGATC ((((((...))))))	-40.9 kcal/mol	58.9 °C
GATCCGCGCCGGATC ((((((...))))))	-33.9 kcal/mol	60 °C
GGCTGTGGAAACATGGCC (((..((....))..)))	-32.6 kcal/mol	49.5 °C
GTAACGCGAAAGCGTAC (((.(((....))))))	-10.6 kcal/mol	49 °C

Sequence	folding enthalpy [1]	Tm [2]
CGAACGGAAACGTGCTCG ((((((....)))..)))	-15.1 kcal/mol	28.5 °C
GTATCCGAAAGGAGCTAC ((((((....)))..)))	-12.6 kcal/mol	31.8 °C
GCTAAGACGAAAGTCAGC (((..(((....))))))	-20.4 kcal/mol	44.3 °C
GCTCTCGAAAGAGTTAGC ((((((....)))..)))	-21.8 kcal/mol	35.3 °C
GTCCAGGGAAACCTGGGC (.(((((....))))).)	-33.1 kcal/mol	56.5 °C
GTAGCGGGAAACCGTTGC (.(.(((....))).).)	-19.2 kcal/mol	35.3 °C
TCTTGGAAACAAGA (((((....)))))	-11.1 kcal/mol	35.7 °C
GGGCACCCGAAAGGGCCC (((..(((....))))))	-36.7 kcal/mol	58 °C
GCGTTTGGAAACGAACGC (((((.(....).)))))	-61.3 kcal/mol	55.7 °C
GTGTCTGGAAACAGACGC (.(((((....))))).)	-33.4 kcal/mol	54.7 °C
GTCAGCCGAAAGGCAGAC (((.(((....))).)))	-24.4 kcal/mol	61.9 °C
GGGACCACGAAAGTGCCC (((..(((....))))))	-15.7 kcal/mol	40 °C
GATTGCCGAAAGGCGATC (((.(((....))).)))	-28.4 kcal/mol	61.9 °C
GGGAGAGGAAACTCTCTC (.(((((....))))).)	-21.4 kcal/mol	46.2 °C
GGAGTGGGAAACCACCCC ((.((((....)))).))	-21.5 kcal/mol	47.1 °C
GATCACCGGCGTGATC ((((((....))))))	-37.7 kcal/mol	54.7 °C
GCGCAAGGAAACTCGCAC (.((.((....)).)).)	-13.1 kcal/mol	27.2 °C
GCTCCCGAAAGGGGTAGC ((((((....)))..)))	-18.1 kcal/mol	48.7 °C

Reference: the array DNA melting data of Ke et al. (doi:10.1101/2024.01.08.574731)
